The text below walks through data of ChEMBL document CHEMBL5154657, “Design, synthesis and biological evaluation of 1,5-disubstituted α-amino tetrazole derivatives as non-covalent inflammasome-caspase-1 complex inhibitors with potential application against immune and inflammatory disorders” (Eur J Med Chem, 2022).

Usually IC50 stands for the midpoint of a concentration-inhibition curve. Higher therefore signals a need for much substance.

For one data set, the target named is T1, Caspase-1 (Homo sapiens) (UniProt P29466).
T1 sequence (whole entry): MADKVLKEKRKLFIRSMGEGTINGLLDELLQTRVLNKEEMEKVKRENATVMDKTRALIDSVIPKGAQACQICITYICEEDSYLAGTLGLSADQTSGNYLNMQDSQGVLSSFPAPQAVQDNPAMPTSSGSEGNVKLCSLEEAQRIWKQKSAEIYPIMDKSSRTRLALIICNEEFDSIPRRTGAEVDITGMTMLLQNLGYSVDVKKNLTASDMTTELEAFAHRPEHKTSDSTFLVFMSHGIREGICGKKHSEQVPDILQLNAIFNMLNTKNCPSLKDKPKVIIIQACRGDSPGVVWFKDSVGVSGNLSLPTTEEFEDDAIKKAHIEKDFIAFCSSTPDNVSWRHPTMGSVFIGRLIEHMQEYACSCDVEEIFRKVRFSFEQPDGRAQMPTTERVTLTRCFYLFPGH
Nature of the data set: Inhibition of caspase 1 (unknown origin) assessed as enzyme residual activity using YVAD-AFC as substrate at 100 uM by fluorescence analysis. The essentials:
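Caspase-1 cleavage of an AFC-labelled peptide substrate is monitored over time by fluorescence (Ex/Em 400/505 nm). Residual enzyme activity is expressed as % with 100 μM compound, relative to an untreated control.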

The target in the next data set is T2, Caspase-1 (Homo sapiens, UniProt P29466).
T2 sequence (P29466 whole entry): T1 sequence (whole entry)
The data set can be described thus: Inhibition of caspase 1 (unknown origin) using YVAD-AFC as substrate by fluorescence analysis. The essentials: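 Caspase-1 activity is followed as a time course of fluorescence from cleavage of an AFC-labelled peptide substrate (Ex/Em 400/505 nm). Compounds are tested as a 10-dose series with 3-fold serial dilution starting at 100 μM or 10 μM. IC50 is the concentration halving enzyme activity. Curves are fitted only when activity at the top concentration is below 60%.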

The nature of data set [1]: Cytotoxicity against human U-937 cells assessed as reduction in cell viability at 100 uM after 48 hrs by MTT assay. It counts as toxicity, cell-based. The conditions noted are these: read-out: INH. The procedure, abridged: (§1)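 Human histiocytic lymphoma U937 cells are grown in RPMI 1640 with 10% FBS, penicillin and streptomycin at 37 °C under 5% CO₂. They are seeded at 10000 cells/well and exposed to compound from 1 nM to 100 μM for 48 h, with matched DMSO-only solvent controls. MTT (0.1 mg) is added for 4 h at 37 °C, cells are lysed, and A595 is read. Viability is given as % of control, as the mean of three independent experiments.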

The next data set deals with U-937. Nature of the data set: Cytotoxicity against human U-937 cells assessed as reduction in cell viability at 10 to 100 nM after 48 hrs by MTT assay. It counts as toxicity, cell-based. The conditions noted are these: u-937, 48 h, 0.1 µM, dose 10-100 nM. The procedure, abridged:
as §1
In general terms: Formazan colour is commonly taken as a measure of viable cells.

Data set [2] can be described thus: Inhibition of LPS-induced IL-1beta secretion in human U-937 cells measured after 24 hrs by ELISA. The format is functional, cell-based. The conditions noted are these: U-937, 24 h. The essentials:
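U937 human histiocytic lymphoma cells, grown in RPMI 1640 with 10% FBS, differentiated into macrophages with […] for 24h. Compound given at graded concentrations, 10 μM down to 1 nM, together with LPS (1 μg/ml) for 24h. Supernatants frozen at −80 °C, then IL-1β measured by sandwich ELISA. IC50 taken from regression of % inhibition against log concentration.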
(In general: An ELISA detects its analyte on a solid surface through an enzyme-linked reagent.)

Data set [3] is described as follows: Inhibition of LPS-induced IL-1beta secretion in human U-937 cells preincubated for 4 hrs with LPS followed by compound treatment for overnight by ELISA. The format is functional, cell-based. The essentials: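 U937 cells in RPMI 1640 with 10% FBS, differentiated with […] for 24h. Primed with LPS (1 μg/ml) for 4h, then compound added at graded concentrations, 10 μM down to 1 nM, overnight. Supernatants stored at −80 °C, and human IL-1β measured by sandwich ELISA. IC50 from regression of % inhibition against log concentration.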

Structures are written as SMILES.

`O=C(O)CC(O)CNC(c1nnnn1CCCC(=O)N1CCc2ccccc2C1)C1CC1` (stereo unspecified): the Activity on Caspase-1 (Homo sapiens) came out at 90%.

Regarding `O=C(O)C[C@@H](O)CN[C@H](c1ccccc1)c1nnnn1CCCC(=O)NCc1ccccc1`, the Activity on Caspase-1 (Homo sapiens) amounted to 63.3%.

`CC(C)(C)C(NCC(O)CC(=O)O)c1nnnn1CCCC(=O)N1CCc2ccccc2C1` (stereo unspecified): the Activity on Caspase-1 (Homo sapiens) was determined as 61.9%.

Consider `CC(C)CC(c1nnnn1CCCC(=O)N1CCc2ccccc2C1)N(Cc1ccc(F)cc1)CC(O)CC(=O)O` (stereo unspecified), for which half-maximal inhibition against Caspase-1 (IC50) required 20.7 µM. Besides, the Activity on Caspase-1 (Homo sapiens) was determined as 2.06%.

With `CC(C)C(NCC(O)CC(=O)O)c1nnnn1CCCC(=O)N1CCc2ccccc2C1` (stereo unspecified), the Activity on Caspase-1 (Homo sapiens) is 77.8%.

As for `O=C(O)CC(O)CN[C@H](c1cccs1)c1nnnn1CCCC(=O)N1CCc2ccccc2C1` (stereo partly specified), at Caspase-1 (Homo sapiens), the Activity stood at 37.2%.

`O=C(O)CC(O)CN[C@@H](c1cccs1)c1nnnn1CCCC(=O)NCc1ccccc1` (stereo partly specified): at Caspase-1 (Homo sapiens), the Activity came out at 49.6%.

The molecule `COc1cc2c(cc1OC)CN(C(=O)CCCn1nnnc1C(CC(C)(C)C)NCC(O)CC(=O)O)CC2` (stereo unspecified) had an IC50 at Caspase-1 of 14.6 µM. In addition, the Activity on Caspase-1 (Homo sapiens) worked out at 9.49%.

With `O=C(O)CC(O)CN[C@@H](c1cccs1)c1nnnn1CCCC(=O)N1CCc2ccccc2C1` (stereo partly specified), at Caspase-1 (Homo sapiens), the Activity is 29%.

On to `COc1cc2c(cc1OC)CN(C(=O)CCCn1nnnc1C(NCC(O)CC(=O)O)C1CC1)CC2` (stereo unspecified), for which the Activity at Caspase-1 (Homo sapiens) was 80.6%.

Turning to `O=C(O)CC(O)CNC(c1nnnn1CCCC(=O)NCc1ccccc1)C1CC1` (stereo unspecified), the Activity at Caspase-1 (Homo sapiens) worked out at 77.1%.

Regarding `CC(C)(C)CC(c1nnnn1CCCC(=O)N1CCc2ccccc2C1)N(Cc1ccccc1)CC(O)CC(=O)O` (stereo unspecified), on Caspase-1, 10.3 µM corresponded to half-maximal inhibition (IC50). In addition, the Activity at Caspase-1 (Homo sapiens) is 2.91%.

Consider `CC(C)(C)CC(NCC(O)CC(=O)[O-])c1nnnn1CCCC(=O)N1CCc2ccccc2C1.[Na+]` (stereo unspecified), for which the IC50 on Caspase-1 is 15.1 µM; in data set [2], 50.1 µM. The Activity is 8.12% at Caspase-1 (Homo sapiens) and “Non-Toxic” in the data set on U-937. Further, the cytotoxicity at 48 h, 100 µM in data set [1] stood at 50%.

Take `CC(C)(C)C[C@@H](NCC(O)CC(=O)O)c1nnnn1CCCC(=O)N1CCc2ccccc2C1` (stereo partly specified): at Caspase-1 (Homo sapiens), the Activity was 9.71%.

Consider `O=C(O)CC(O)CNC(c1cccs1)c1nnnn1CCCC(=O)N1CCc2ccccc2C1` (stereo unspecified), for which the Activity at Caspase-1 (Homo sapiens) was 77.2%.

Consider `O=C(O)C[C@H](O)CN[C@@H](c1ccccc1)c1nnnn1CCCC(=O)NCc1ccccc1`, for which the Activity at Caspase-1 (Homo sapiens) amounted to 62.4%.

In the case of `CC(C)(C)CC(NCC(O)CC(=O)O)c1nnnn1CCCC(=O)NCc1ccccc1` (stereo unspecified), at Caspase-1 (Homo sapiens), the Activity amounted to 59.9%.

As to `O=C(O)C[C@H](O)CN[C@H](c1cccs1)c1nnnn1CCCC(=O)NCc1ccccc1`, the Activity at Caspase-1 (Homo sapiens) was 69.8%.

In the case of `CC(C)CC(NCC(O)CC(=O)O)c1nnnn1CCCC(=O)N1CCc2ccccc2C1` (stereo unspecified), half-maximal inhibition against Caspase-1 (IC50) required 79.4 µM. At Caspase-1 (Homo sapiens), the Activity stood at 43.7%.

As to `COc1cc2c(cc1OC)CN(C(=O)CCCn1nnnc1C(NCC(O)CC(=O)O)C(C)(C)C)CC2` (stereo unspecified), the Activity at Caspase-1 (Homo sapiens) is 96.7%.

Regarding `CC(C)CC(c1nnnn1CCCC(=O)N1CCc2ccccc2C1)N(Cc1ccccc1)CC(O)CC(=O)[O-].[Na+]` (stereo unspecified), the IC50 is 12.1 µM at Caspase-1, 0.85 µM in data set [3] and 0.35 µM in data set [2]. For the same molecule, the Activity was 2.47% on Caspase-1 (Homo sapiens) and “Non-Toxic” in the data set on U-937. Moreover, the cytotoxicity at 48 h, 100 µM in data set [1] was 50%.

In the case of `CC(C)(C)C[C@H](c1nnnn1CCCC(=O)N1CCc2ccccc2C1)N(Cc1ccccc1)CC(O)CC(=O)O` (stereo partly specified), the Activity on Caspase-1 (Homo sapiens) was 4.45%.

For `O=C(O)CC(O)CN[C@H](c1ccccc1)c1nnnn1CCCC(=O)N1CCc2ccccc2C1` (stereo partly specified), the Activity on Caspase-1 (Homo sapiens) stood at 40.5%.

Consider `CC(C)(C)CC(c1nnnn1CCCC(=O)N1CCc2ccccc2C1)N(Cc1ccc(F)cc1)CC(O)CC(=O)O` (stereo unspecified), for which, on Caspase-1, the IC50 amounted to 12.7 µM. In addition, on Caspase-1 (Homo sapiens), the Activity turned out to be 3.9%.

On to `O=C(O)CC(O)CNC(c1ccccc1)c1nnnn1CCCC(=O)N1CCc2ccccc2C1` (stereo unspecified), for which, on Caspase-1, the IC50 is 94.1 µM. Moreover, at Caspase-1 (Homo sapiens), the Activity was 48%.

On to `O=C(O)CC(O)CN[C@@H](c1ccccc1)c1nnnn1CCCC(=O)N1CCc2ccccc2C1` (stereo partly specified), for which the Activity at Caspase-1 (Homo sapiens) was found to be 48.6%.
